# ChEMBL document CHEMBL3272073, “3-Fluoro-1-hydroxypropan-2-one (fluorohydroxyacetone) and some esters. Syntheses and effects in BDF mice” (J Med Chem, 1977)
# Active and inactive are the calls of the source.
# Experiments:
# [1] = Toxicity in ip dosed BDF1 mouse; type: organism-based; conditions: in vivo
# Outline: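 Acute toxicity in female BDF1 mice, reported as LD50 in mg/kg and mmol/kg.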
# Ehrlich [2] = experiment: Antitumor activity against mouse EAC allografted in BDF1 mouse assessed as inhibition of tumor growth < LD50 administered as ip; type: functional
# Ehrlich [3] = experiment: Antitumor activity against mouse EAC allografted in BDF1 mouse assessed as cure from tumor at < LD50 administered as ip after 180 days; type: functional, organism-based
# Outline: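 Mice bearing Ehrlich ascites carcinoma were treated with ester. Cure was defined as survival to 180 days.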
# L1210 = experiment: Antitumor activity against mouse L1210 cells allografted in immune competent BDF1 mouse assessed as increase of host survival at < LD50 administered as ip after 60 days; type: functional
# [4] = Toxicity in mouse L1210 cells allografted immunosuppressed BDF1 mouse assessed as mortality dosed intraperitoneally <LD50 after 60 days; type: organism-based; conditions: in vivo, ip, read-out: Activity
SMILES,LD50 [1],further results
C1CCC(NC2CCCCC2)CC1.O=P(O)(O)OCC(O)CF,300 µmol/kg,–
COC(CO)(CF)OC,200 µmol/kg,–
O=C(CF)COP(=O)(O)O,150 µmol/kg,TGI (Ehrlich [2]): Active
O=C(CCl)COC(=O)c1cc([N+](=O)[O-])cc([N+](=O)[O-])c1,880 µmol/kg,–
CC(=O)COC(=O)c1ccccc1,7860 µmol/kg,–
OCC(O)CCl (stereo not given),1800 µmol/kg,–
OCC(O)CF (stereo not given),210 µmol/kg,–
O=C(CCl)COP(=O)(O)O,360 µmol/kg,–
CC(=O)OCC(=O)CCl,470 µmol/kg,–
O=C(CF)COC(=O)c1ccccc1,180 µmol/kg,TGI (Ehrlich [2]): Active
O=C(CCl)COC(=O)c1ccc([N+](=O)[O-])cc1,660 µmol/kg,Activity (Ehrlich [3]): Active
O=C(CBr)COC(=O)c1ccccc1,120 µmol/kg,–
O=C(OCC(O)CBr)c1ccccc1 (stereo not given),1370 µmol/kg,–
OCC(O)CBr (stereo not given),1370 µmol/kg,–
O=C(OCC(O)CF)c1ccccc1 (stereo not given),230 µmol/kg,–
O=C(CF)COC(=O)c1ccc([N+](=O)[O-])cc1,370 µmol/kg,–
CC(=O)OCC(CF)OC(C)=O (stereo not given),220 µmol/kg,–
CC(=O)OCC(CCl)OC(C)=O (stereo not given),1740 µmol/kg,–
CC(=O)OCC(=O)CF,220 µmol/kg,–
O=C(CCl)COC(=O)c1ccccc1,330 µmol/kg,Survival (L1210): 85%; Activity (Ehrlich [3]): Active; mortality at 1440 h [4]: 85%
COC(CF)(COC(=O)c1ccccc1)OC,230 µmol/kg,–
O=C(CO)CF,220 µmol/kg,–
O=C(OCC(O)CCl)c1ccccc1 (stereo not given),2100 µmol/kg,–
C1CCC(NC2CCCCC2)CC1.O=P(O)(O)OCC(O)CCl,2100 µmol/kg,–
